# STAT1 inh = reduces IFN-gamma driven STAT1 reporter signal | NIH 3T3 STAT1-luciferase reporter, luminescence | inhibition, % at 5.5 µM | actives 0.35% (n = 200,000);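 active = inhibition above a set limit, the mean inhibition across all tested compounds plus 3 SD, cut at about 34% in these data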;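 also: 0% = IFN-gamma with DMSO and 100% = IFN-gamma with 300 µM nifuroxazide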
# STAT3 blocker = STAT3 signaling inhibition. U3A cells, IL-6 STAT3-luciferase reporter, luminescence; host cell line lacks STAT1. inhibition, % at 5.5 µM. actives 0.89% (n = 190,000);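 active = inhibition above the mean inhibition across all screened compounds plus 3 SD, cut at about 44% in these data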;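 also: 0% = DMSO only wells and 100% = 100 µM nifuroxazide control wells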
# NF-kB neuron act = NF-kB expression increase, human neuronal cells | actives 1.6% (n = 190,000) | NF-kB reporter expression; active compounds read high | fold change at 12.5 µM; in the data active = fold change above about 3.3
# APP 5'UTR act = APP 5'UTR luciferase reporter activation; activation, % at 2 µM; AID 1276; actives 1% (n = 190,000); SH-SY5Y APP 5'UTR luciferase reporter, luminescence; zero percent = DMSO vehicle wells;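 active = activation above a set limit, based on mean plus 3 SD of controls, cut at about 140% in these data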
# STAT3 activator = increases IL-6 driven STAT3 reporter signal; U3A cells, IL-6 STAT3-luciferase reporter, luminescence; 100% = signal with IL-6 EC80 alone; activation (% of control), % at 5.6 µM; actives 0.91% (n = 190,000); AID 871;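 active = activation above the screen-wide mean of compound activation plus 3 SD, cut at about 130% in these data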;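 also: 0% = background luminescence of wells with medium and substrate only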
#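 system = STAT3-luciferase reporter U3A cells | reagent = IL-6 stimulus at 33 ng/mL final | timing = 1 h compound pre-exposure, 6 h IL-6 stimulation, 37 °C | measured by = luminescence | evaluation = % activation versus median of IL-6-stimulated wells | control set = IL-6-only wells as 100% reference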
# STAT1 act = increases IFN-gamma driven STAT1 reporter signal | NIH 3T3 STAT1-luciferase reporter, luminescence; 100% = IFN-gamma alone, no compound | activation (% of control), % at 5.5 µM | actives 2.6% (n = 200,000) | AID 932;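 active = activation above the screen-wide mean activation plus 3 SD, cut at about 130% in these data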;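 also: raw ratio to IFN-gamma control signal so 100% means no change and 0% no light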
# * marks the source's active call; other numbers are inactive results; · = no result shown. Only some compounds are listed: those with a hit (about 4.9% of all), similar ones and a draw of the others.
SMILES,STAT1 inh,STAT3 blocker,NF-kB neuron act,APP 5'UTR act,STAT3 activator,STAT1 act
CC(=O)c1cnc2c(-c3ccc(Cl)cc3)c(C)nn2c1C,-3,16,1.3,7,88,102
Cc1ccc(C(C(=O)NC(C)(C)C)N(Cc2ccccc2)C(=O)c2snc(C(N)=O)c2N)o1 (stereo not drawn),14,4,0.5,28,101,88
Cc1ccc(S(=O)(=O)Nc2ccc(-c3cn4ccc(C)cc4n3)cc2)cc1,-6,17,1.2,0,87,105
Cc1cn2nc(N)c3ccccc3c2n1,0,6,1.1,0,101,99
COc1cc2c(cc1NC(=O)CSc1nc3ccc(C)cc3[nH]1)oc1ccccc12,1,6,1.1,-1,97,99
Clc1ccc(C2=Nc3cc(Cl)ccc3OC2)cc1,-41,4,3.4*,61,106,135*
COc1ccc(-c2cc(=O)c3ccccc3[nH]2)cc1,-3,2,1.5,12,96,103
CCn1ccnc1[C@@H]1C[C@H]2CN(c3ccccc3OC)C(=O)[C@]23CCCN13,9,-1,1.1,11,105,91
Cc1ccsc1/C=N/Nc1nc(Cl)c(Cl)cc1Cl,-30,-18,1.1,28,117,126
COC(=O)c1sc(NC(=S)NC(=O)c2ccccc2F)nc1C,-32,-7,1.3,78,108,129*
CCN(CC)C(=O)C[n+]1ccc(C(N)=O)cc1,4,3,1.3,-17,99,95
O=C(NCc1ccc(F)cc1)c1nc(-c2cccs2)no1,-7,3,0.78,-1,106,106
Cc1ccccc1/C=C1\SC(=S)N(/N=C/c2cc([N+](=O)[O-])ccc2O)C1=O,-3,11,1.3,9,94,102
COc1ccccc1NS(=O)(=O)c1cccc(C(=O)OCC(=O)Nc2cc(C)on2)c1,2,2,0.87,-11,102,98
Cc1ccc(O)c(NC(=O)c2noc3c2CCCCC3)c1,-18,-7,9.8*,212*,107,115
CSc1nnc(-c2cc3c(s2)-c2ccccc2CC3)o1,-41,-71,3.2,122,164*,136*
COc1ccc(C(=O)NC(=O)Nc2ncccc2C)cc1,-31,14,1.8,16,89,124
CC(=O)N(CN1C(=O)c2ccccc2C1=O)c1cccc(C)c1,11,3,0.86,4,99,90
CN(C)c1ccc(C(=S)NCc2ccco2)cc1,-37,29,8.1*,97,79,134*
CC(C)c1ccc(NC(=O)c2n[nH]c(=O)c3ccccc23)cc1,-36,8,1.2,66,96,133*
C=CCNc1ncnc2c1[nH]c1ccc(C)cc12,-43,34,4.5*,179*,74,139*
COc1cccc(N2CCN(c3ncnc4c3[nH]c3ccc(F)cc34)CC2C)c1 (stereo not drawn),68*,75*,0.11,-27,44,39
N/C(=N\OC(=O)c1ccc(Br)cc1)c1ccccc1,-56,14,9.7*,124,96,150*
CC1=CC(C)=Nc2ccc(C)cc2N1,-42,-3,0.75,21,110,139*
COc1cc(C=O)ccc1OCCCOc1ccccc1C(=O)O,-52,19,1.5,127,89,148*
SMILES,STAT1 inh,STAT3 blocker,NF-kB neuron act,APP 5'UTR act,STAT3 activator,STAT1 act
CCCCn1c(CCC)nc([N+](=O)[O-])c1Sc1ccc(Cl)cn1,34*,9,1.6,25,95,68
O=C(CCNc1ccccc1)c1ccc2c(c1)OCO2,-52,6,3.1,55,100,148*
NC(=O)c1cc2ccc(O)cc2oc1=Nc1ccccc1,-34,24,2.1,2,85,130*
Oc1ccccc1-c1cc(-c2ccccc2Cl)[nH]n1,-8,11,8.7*,231*,93,108
COc1ccccc1-c1nn2c(C3COc4ccccc4O3)nnc2s1 (stereo not drawn),-2,-36,1.1,-2,133*,102
O=C(Nc1ccccc1Oc1ccccc1)c1cc([N+](=O)[O-])ccc1Cl,5,2,0.64,2,98,96
Cc1cccc(C(=O)N/N=C/c2ccc3c(c2)OCO3)n1,0,6,1.4,-6,96,100
Cc1ccc(C(=O)CCC(=O)N2CCN(C(=O)c3ccco3)CC2)cc1,-3,3,1.2,3,98,104
O=C(Cc1cn2ccsc2n1)OCc1ccccc1,-7,-19,5.3*,6,119,107
COc1ccc2nc(N=Nc3ccc(N(C)C)cc3)sc2c1,53*,44*,1.5,113,66,53
O=C(NC(=S)N1CCN(Cc2ccccc2)CC1)c1ccco1,2,11,1.1,-14,92,96
Cc1ccc(/C=N/Nc2cccc3cccnc23)c(O)c1,-4,-27,7.5*,93,132,104
Cn1cnnc1SCC(=O)Nc1nc(-c2ccccc2)cs1,-11,2,1.2,1,100,109
O=C(CCC1CCCC1)N1CCC(N2CCCCCC2)CC1,5,1,1.1,-5,100,95
COc1cc(C2C(C#N)=C(N)Oc3cc(N(C)C)ccc32)cc2c1OCO2 (stereo not drawn),-12,-29,4.8*,-97,131,111
Cc1ccc(-c2noc(CSc3nc(N)cc(N)n3)n2)cc1,-31,3,3.4*,104,100,128
Cc1ccccc1-n1ccnc1SCC(=O)NCc1ccco1,-6,6,1.3,-11,97,104
CN(C)c1ccc(/C=C(\Cl)c2nc3ccccc3s2)cc1,-40,40,0.8,118,68,136*
O=[N+]([O-])c1ccccc1CSc1nc2ccccc2o1,-43,-21,2.4,65,115,140*
N#C/C(=N\Nc1ccccc1F)C(=N)N1CCCCC1,-57,-12,4*,88,112,148*
Clc1ccc(/C=C/c2nc3ccccc3[nH]2)cc1,53*,94*,3.8*,·,27,52
CCOC(=O)N1CCN(C(=O)c2cc(COc3ccc4ncccc4c3)on2)CC1,43*,56*,0.6,-18,54,60
COc1ccc(N2CCN(C(=O)c3ccc4nc(N5CCCCC5)sc4c3)CC2)cc1,-7,-17,1.6,1,114,107
Cc1cc(C(=O)CSc2nnnn2-c2ccccc2)c(C)n1CC1CCCO1 (stereo not drawn),-43,0,0.94,8,105,139*
Cc1ccc(N(CC(=O)NCCSc2ccccn2)S(=O)(=O)c2ccc(F)cc2)cc1,-2,0,0.82,-5,102,100
c1ccc(SCc2nc(-c3cccnc3)no2)cc1,-38,6,3.1,46,96,133*
Cc1ccc2c(c1)N=C(c1ccc(Cl)cc1)CO2,-52,-6,3.6*,72,107,148*

# Screening data (PubChem)
